Active and inactive are the calls of the source. The rule behind the calls is not given here.
Assays:
[1] = tested on: Plasmodium berghei; assay: Antimalarial activity as reduced parasitaemia against Plasmodium berghei ANKA infected NMRI mice (Mus musculus) at 100 mg/kg peroral dose after 3 days; type: functional; set-up: scale not given: the % may be the effect or the level left; settings: route oral
Summary of the method: (§1)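 GFP-transfected P. berghei ANKA-infected NMRI mice, in groups of three, got a single dose 1 day post-infection. Compounds were in 70/30 Tween 80/ethanol, diluted 10× with water. Read-outs were % parasitemia reduction on day 3 post-infection and survival time versus untreated controls (n = 5).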

[2] = tested on: Plasmodium berghei; assay: Antimalarial activity as survival time against Plasmodium berghei ANKA infected NMRI mice (Mus musculus) at 10 mg/kg/day peroral dose over 4 days; type: functional; settings: route oral
Summary of the method: (§2)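 NMRI mice, in groups of three, were infected with GFP-transfected P. berghei ANKA. Treatment started 1 day post-infection, once daily for 4 consecutive days. Compounds were formulated in 70/30 Tween 80/ethanol and diluted 10× with water. Read-outs were % parasitemia reduction on day 4 post-infection and survival versus untreated controls (n = 5). Cure meant no parasites by microscopy at day 30.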

[3] = tested on: Plasmodium berghei; assay: Antimalarial activity as reduced parasitaemia against Plasmodium berghei ANKA infected NMRI mice (Mus musculus) at 30 mg/kg/day peroral dose over 4 days; type: functional; set-up: scale not given: the % may be the effect or the level left; settings: route oral; summary of the method: as §2
[4] = tested on: Plasmodium berghei; assay: Antimalarial activity as reduced parasitaemia against Plasmodium berghei ANKA infected NMRI mice (Mus musculus) at 10 mg/kg/day subcutaneous dose over 4 days; type: functional; set-up: scale not given: the % may be the effect or the level left; summary of the method: as §2
[5] = tested on: Plasmodium berghei; assay: Antimalarial activity as reduced parasitaemia against Plasmodium berghei ANKA infected NMRI mice (Mus musculus) at 30 mg/kg subcutaneous dose after 3 days; type: functional; set-up: scale not given: the % may be the effect or the level left; summary of the method: as §1
[6] = tested on: K562; assay: Cytotoxicity against human K562 cells by MTT assay; type: cell-based
[7] = tested on: Plasmodium berghei; assay: Antimalarial activity as survival time in Plasmodium berghei ANKA infected NMRI mice (Mus musculus) at 100 mg/kg peroral dose after 3 days; type: functional; settings: route oral; summary of the method: as §1
[8] = tested on: Plasmodium berghei; assay: Antimalarial activity as survival time in Plasmodium berghei ANKA infected NMRI mice (Mus musculus) at 30 mg/kg subcutaneous dose after 3 days; type: functional; summary of the method: as §1
[9] = tested on: Plasmodium berghei; assay: Antimalarial curative activity at day 30 against Plasmodium berghei ANKA infected NMRI mice (Mus musculus) at 30 mg/kg/day peroral dose over 4 days; type: functional, organism-based; summary of the method: as §2
[10] = tested on: Plasmodium berghei; assay: Antimalarial activity a survival time in Plasmodium berghei ANKA infected NMRI mice (Mus musculus) at 30 mg/kg/day peroral dose over 4 days; type: functional; settings: route oral; summary of the method: as §2
[11] = Cytotoxicity against human HMEC1 cells by MTT assay; type: cell-based; settings: HMEC-1
[12] = tested on: Plasmodium berghei; assay: Antimalarial activity as survival time against Plasmodium berghei ANKA infected NMRI mice (Mus musculus) at 10 mg/kg/day subcutaneous dose over 4 days; type: functional; summary of the method: as §2
[13] = Cytotoxicity against mouse WEHI clone 13 cells by MTT assay; type: cell-based
[14] = tested on: Plasmodium berghei; assay: Antimalarial activity as reduced parasitaemia against Plasmodium berghei ANKA infected NMRI mice (Mus musculus) at 3 mg/kg/day subcutaneous dose over 4 days; type: functional; set-up: scale not given: the % may be the effect or the level left; summary of the method: as §2
[15] = tested on: Plasmodium berghei; assay: Antimalarial activity as survival time against Plasmodium berghei ANKA infected NMRI mice (Mus musculus) at 3 mg/kg/day subcutaneous dose over 4 days; type: functional; summary of the method: as §2
[16] = target: T1, Histidine-rich protein PFHRP-II (Plasmodium falciparum) (UniProt P05227); assay: Inhibition of beta-hematin formation as ratio to heme molar equivalent in Plasmodium falciparum; type: functional
T1 sequence (whole entry): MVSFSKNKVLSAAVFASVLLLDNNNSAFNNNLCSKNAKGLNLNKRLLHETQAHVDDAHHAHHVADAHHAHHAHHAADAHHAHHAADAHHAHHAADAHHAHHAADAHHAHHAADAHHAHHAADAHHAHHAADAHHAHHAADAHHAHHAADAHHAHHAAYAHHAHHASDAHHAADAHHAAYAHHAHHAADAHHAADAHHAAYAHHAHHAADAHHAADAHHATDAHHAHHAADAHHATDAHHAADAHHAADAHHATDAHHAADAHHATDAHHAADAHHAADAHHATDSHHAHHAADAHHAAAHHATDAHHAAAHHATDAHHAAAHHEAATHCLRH

[17] = tested on: Plasmodium berghei; assay: Antimalarial activity as reduced parasitaemia against Plasmodium berghei ANKA infected NMRI mice (Mus musculus) at 10 mg/kg/day peroral dose over 4 days; type: functional; set-up: scale not given: the % may be the effect or the level left; settings: route oral; summary of the method: as §2
[18] = tested on: Plasmodium falciparum; assay: Antimalarial activity against chloroquine-resistant Plasmodium falciparum K1 by [3H]hypoxanthine uptake; type: functional, organism-based
Summary of the method: (§3)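 Growth inhibition of P. falciparum was measured by [3H]-hypoxanthine incorporation. IC50 is the mean of two experiments.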

[19] = tested on: Plasmodium falciparum; assay: Antimalarial activity against chloroquine-resistant Plasmodium falciparum W2 by LDH assay; type: functional, organism-based
Summary of the method: (§4)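 Parasite growth inhibition in P. falciparum culture was read as parasite lactate dehydrogenase production. IC50 is the mean of 3–4 experiments, each run in triplicate.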

[20] = tested on: Plasmodium falciparum; assay: Antimalarial activity against chloroquine-sensitive Plasmodium falciparum NF54 by [3H]hypoxanthine uptake; type: functional, organism-based; summary of the method: as §3
[21] = tested on: Plasmodium falciparum; assay: Antimalarial activity against chloroquine-sensitive Plasmodium falciparum D10 by LDH assay; type: functional, organism-based; summary of the method: as §4
[22] = tested on: Liver microsomes; assay: Metabolic stability in human liver microsomes assessed as clearance; type: ADME, Microsome
Summary of the method: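 Human liver microsomes were used at a final 0.5 mg/ml in potassium phosphate buffer pH 7.4, with compound in DMSO, pre-incubated 10 min at 37 °C. The reaction was started with NADP, G6P, G6P-DH, MgCl2 3 mM and UDPGA 1 mM. Samples were taken at 0 and 30 min, quenched in acetonitrile and analysed by LC–MS/MS. A no-cofactor control and a 7-ethoxycoumarin standard were included.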

[23] = tested on: Mus musculus; assay: Toxicity in CD1 mouse assessed as body weight variation at 150 mg/kg, ip after 13 days; type: organism-based; set-up: dose 150 mg/kg, route intraperitoneal; settings: in vivo, 312 h
Summary of the method: (§5)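 Intraperitoneal dosing was given to groups of 4 mice alongside an untreated control group. Surviving mice were counted and signs noted. Mean body weight was recorded initially and after 5 and 13 days, expressed as % variation.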

[24] = tested on: Mus musculus; assay: Toxicity in CD1 mouse assessed as body weight variation at 150 mg/kg, ip after 5 days; type: organism-based; set-up: dose 150 mg/kg, route intraperitoneal; settings: in vivo, 120 h; summary of the method: as §5
[25] = tested on: Mus musculus; assay: Toxicity in CD1 mouse assessed as body weight variation at 100 mg/kg, ip after 13 days; type: organism-based; set-up: dose 100 mg/kg, route intraperitoneal; settings: in vivo, 312 h; summary of the method: as §5
[26] = tested on: Mus musculus; assay: Toxicity in CD1 mouse assessed as body weight variation at 50 mg/kg, ip after 5 days; type: organism-based; set-up: dose 50 mg/kg, route intraperitoneal; settings: in vivo, 120 h; summary of the method: as §5
[27] = tested on: Mus musculus; assay: Toxicity in CD1 mouse assessed as body weight variation at 50 mg/kg, ip after 13 days; type: organism-based; set-up: dose 50 mg/kg, route intraperitoneal; settings: in vivo, 312 h; summary of the method: as §5
[28] = tested on: Mus musculus; assay: Toxicity in CD1 mouse assessed as survival at 100 mg/kg, ip; type: organism-based; set-up: dose 100 mg/kg, route intraperitoneal; settings: in vivo; summary of the method: as §5
[29] = tested on: Mus musculus; assay: Toxicity in CD1 mouse assessed as survival at 50 mg/kg, ip; type: organism-based; set-up: dose 50 mg/kg, route intraperitoneal; settings: in vivo; summary of the method: as §5
[30] = tested on: Mus musculus; assay: Toxicity in CD1 mouse assessed as body weight variation at 100 mg/kg, ip after 5 days; type: organism-based; set-up: dose 100 mg/kg, route intraperitoneal; settings: in vivo, 120 h; summary of the method: as §5

Compound | Activity [1] [%] | Activity [2] [days] | Activity [3] [%] | Activity [4] [%] | Activity [5] [%] | IC50 [6] [nM] | Activity [7] [days] | Activity [8] [days] | Activity [9] | Activity [10] [days] | IC50 [11] [nM] | Activity [12] [days] | IC50 [13] [nM] | Activity [14] [%] | Activity [15] [days] | Activity [16] | Activity [17] [%] | IC50 [18] [nM] | IC50 [19] [nM] | IC50 [20] [nM] | other results
CCN(CC)CCCC(C)Nc1ccnc2cc(Cl)ccc12.O=P(O)(O)O.O=P(O)(O)O (stereo not drawn) [CHLOROQUINE PHOSPHATE] | 99.2 | 22.3 | >99.9 | >99.9 | 99.2 | 31800 | 14.7 | 9.7 | Active | 30 | > 40000 | 15.7 | > 40000 | 99.8 | 9.3 | 1.69 | 99.9 | – | – | – | –
Clc1ccc2c(NCCC34CCCN3CCC4)ccnc2c1 | 98 | 14.7 | >99.9 | >99.9 | 99.1 | 17600 | 12.3 | 8.7 | Active | 30 | > 60000 | 15.3 | 61400 | 94 | 9.3 | 1.66 | >99.9 | 19.6 | 54.7 | 6.33 | IC50 [21]: 5.5 nM
CCOc1ccc2ccc(=O)oc2c1 [ETHOXYCOUMARIN] | – | – | – | – | – | – | – | – | – | – | – | – | – | – | – | – | – | – | – | – | CL [22]: 7 mL/min/g
Clc1ccc2c(NCC34CCCN3CCC4)ccnc2c1 | 99.5 | 25.7 | >99.9 | >99.9 | 99.7 | 18100 | 13.7 | 10.3 | – | 25 | > 60000 | 29.3 | 24700 | 96 | 7.3 | 1.06 | >99.9 | 10.6 | 28.9 | 10.9 | Activity [23]: 22.9%; Activity [24]: 12.9%; Activity [25]: 22.2%; IC50 [21]: 30.6 nM; Activity [26]: 8.3%; CL [22]: 1.5 mL/min/g; Activity [27]: 20.8%; Activity [28]: Non-toxic; Activity [29]: Non-toxic; Activity [30]: 10.1%

From ChEMBL document CHEMBL1157479, “Antimalarial activity of novel pyrrolizidinyl derivatives of 4-aminoquinoline” (Bioorg Med Chem Lett, 2008)
